Source: ChEMBL document CHEMBL1159018, “(-)-agelasidine C and (-)-agelasidine D, two new hypotaurocyamine diterpenoids from the Caribbean sea sponge Agelas clathrodes” (J Nat Prod, 1992)
Converted amounts (≈) assume the structure as drawn. The source made the active and inactive calls. No cut-off for these calls is given here.

Key:
[1] = Cytotoxicity against CHOK1 cells; assay type: cell-based, Cricetulus griseus; conditions: chinese hamster, CHO-K1 cells; read-out: ED50 (the source's name)
Method in brief: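 CHO-K1 cell growth inhibition, reported as ED50 in µg/ml.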

Klebsiella pneumoniae [2] = assay: Antimicrobial activity against Klebsiella pneumoniae at 1.9 mg/ml by standard disk assay; assay type: functional, organism-based
Method in brief: (§1)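 Tested at one concentration only, 1.9 mg/ml.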

Staphylococcus aureus [3] = assay: Antimicrobial activity against Staphylococcus aureus at 1.9 mg/ml by standard disk assay; assay type: functional, organism-based; method in brief: as §1
Proteus vulgaris [4] = assay: Antimicrobial activity against Proteus vulgaris at 1.9 mg/ml by standard disk assay; assay type: functional, organism-based; method in brief: as §1
Hafnia alvei = assay: Antimicrobial activity against Hafnia alvei by standard disk assay; assay type: functional, organism-based
Escherichia coli = assay: Antimicrobial activity against Escherichia coli by standard disk assay; assay type: functional, organism-based
Proteus vulgaris [5] = assay: Antimicrobial activity against Proteus vulgaris by standard disk assay; assay type: functional, organism-based; method in brief: as §1
Staphylococcus aureus [6] = assay: Antimicrobial activity against Staphylococcus aureus by standard disk assay; assay type: functional, organism-based; method in brief: as §1
Klebsiella pneumoniae [7] = assay: Antimicrobial activity against Klebsiella pneumoniae by standard disk assay; assay type: functional, organism-based; method in brief: as §1

Structure (SMILES) | CC50 [1] [µg/mL] | Activity (Klebsiella pneumoniae [2]) | Activity (Staphylococcus aureus [3]) | Activity (Proteus vulgaris [4]) | Activity (Hafnia alvei) | Activity (Escherichia coli) | Activity (Proteus vulgaris [5]) | Activity (Staphylococcus aureus [6]) | Activity (Klebsiella pneumoniae [7])
CC1=CCC[C@H](C)[C@@]1(C)CC/C(C)=C/CC/C(C)=C/CS(=O)(=O)CCNC(=N)N | 5.7 (≈ 13.5 µM) | Active | Active | Active |  |  |  |  | 
CC1=CCC[C@H](C)[C@@]1(C)CC/C(C)=C/CC/C(=C/CS(=O)(=O)CCNC(=N)N)CO | 2.21 (≈ 5.03 µM) |  |  |  | Active | Active | Active | Active | Active
